Assay results collected from several papers.
Compare with care: the assays were run in different laboratories.
FLT3: Receptor-type tyrosine-protein kinase FLT3 (FLT3, Homo sapiens, UniProt P36888)
FLT3 D835Y: Receptor-type tyrosine-protein kinase FLT3 (FLT3, Homo sapiens, UniProt P36888, D835Y)
FLT3 D835V: Receptor-type tyrosine-protein kinase FLT3 (FLT3, Homo sapiens, UniProt P36888, D835V)
FLT3 R834Q: Receptor-type tyrosine-protein kinase FLT3 (FLT3, Homo sapiens, UniProt P36888, R834Q)
FLT3 K663Q: Receptor-type tyrosine-protein kinase FLT3 (FLT3, Homo sapiens, UniProt P36888, K663Q)

`CCN(CC)c1ccc(C2=NNC(=O)CC2C)cc1[N+](=O)[O-]` (stereo not drawn) has a remaining activity of 89% (FLT3; enzyme activity, inhibitor; 10 µM).
`Cc1cnc(NC2CCOCC2)nc1-n1cnc(C(=O)NC(CN)c2cc(F)cc(Cl)c2)c1` (stereo not drawn) has a remaining activity of 105% (FLT3 D835Y; enzyme activity, inhibitor, radiometric; 1 µM).
`COc1cc(Cl)c(C(=O)N[C@@H](CN[C@H]2CC[C@@H](N)CC2)Cc2ccc(C#N)cc2)cc1-c1ccc(CN[C@H](C)c2ccc(C)cc2)o1` has a remaining activity of 103% (FLT3; enzyme activity, inhibitor; 1 µM).
With `CN(c1nccc(-c2cnn3ncccc23)n1)C1CC1` the remaining binding was 65% (FLT3; binding; 1 µM).
For `Cc1[nH]c(/C=C2\C(=O)Nc3ccc(F)cc32)c(C)c1C(=O)N[C@H]1CCN(C(=O)N(C)C)C1`, the remaining activity was 2% (FLT3; enzyme activity, inhibitor; 1 µM).
For `COc1ccc(COc2ccc(Cc3cnc(N)nc3N)cc2OC)cc1`, the remaining signal was 103% (FLT3; cell-free assay; 0.5 µM).
For `CCC(=N\O)/C(C)=C/c1ccc(F)cc1`, the remaining binding was 100% (FLT3 D835V; cell-free assay, competition with immobilised ligand; 1 µM).
For `O=C(c1cc2cc(O)ccc2[nH]1)c1cc2cc(O)ccc2[nH]1`, the remaining signal was 3.53% (FLT3; cell-free assay; 0.5 µM).
`Cc1ccc(NC(=O)c2ccc(C)c(C(F)(F)F)c2)cc1C#Cc1nn(C2CCC(O)CC2)c2ncnc(N)c12` (stereo not drawn) gave a remaining activity of 118% (FLT3 D835Y; enzyme activity, inhibitor; 10 µM).
`COc1cc(Nc2c(C#N)cnc3cc(OCCCN4CCN(C)CC4)c(OC)cc23)c(Cl)cc1Cl` has a remaining signal of 30.3% (FLT3; cell-free assay; 0.5 µM).
The remaining binding of `O=C1CCc2cc(Nc3cc(OC4CCOCC4)c([N+](=O)[O-])cc3Cl)ccc2N1` is reported as 100% (Receptor-type tyrosine-protein kinase FLT3 (FLT3, Homo sapiens, UniProt P36888, ITD); cell-free assay, competition with immobilised ligand; 1 µM).
`CN(C)c1nccc(-c2cnn3ncccc23)n1` has a remaining binding of 98% (FLT3; binding; 1 µM).
The remaining signal of `O=C1Nc2ccc(Cl)cc2C1=Cc1cc(Cl)c(O)c(Cl)c1` is reported as 26.5% (FLT3; cell-free assay; 0.5 µM).
`C[C@H](NC(=O)c1cnc2n1[C@](C)(Cc1ccc(C#N)cc1)C(=O)N2c1cc(Cl)c(F)c(Cl)c1)C(=O)NC1(c2ccccn2)CC1` gave a remaining binding of 90% (FLT3 R834Q; cell-free assay, competition with immobilised ligand; 1 µM).
For `Nc1ncnc2occ(-c3ccc(NC(=O)Nc4cc(C(F)(F)F)ccc4F)cc3)c12`, the remaining signal was 1.8% (FLT3; cell-free assay, inhibitor; 20 µM).
The remaining binding of `Cc1nc(Cc2cccc(C(F)(F)F)c2)sc1-c1ccc(C(N)=O)nc1` is reported as 100% (FLT3 D835V; cell-free assay, competition with immobilised ligand; 1 µM).
The remaining binding of `CN(C)c1ncc(F)c(-c2cnn3ncccc23)n1` is reported as 65% (FLT3 R834Q; binding; 1 µM).
With `CC(C)(O)c1cncc(-c2nc3ccc(F)cc3n2C2CC2)c1` the remaining binding was 100% (FLT3 K663Q; cell-free assay, competition with immobilised ligand; 1 µM).
`Cc1ccc(C(=O)Nc2ccc(CN3CCN(C)CC3)c(C(F)(F)F)c2)cc1C#Cc1cnc2cccnn12` has a remaining activity of 5% (FLT3 R834Q; enzyme activity, inhibitor; 23.5 nM).
`FC(F)(F)c1ccc2c(c1)nc(-c1cccnc1)n2C1CC1` gave a remaining binding of 100% (FLT3 K663Q; cell-free assay, competition with immobilised ligand; 1 µM).
With `Fc1cccc(-n2cnc3c(NCc4nc5c(F)c(F)ccc5[nH]4)nc(N4CCOCC4)nc32)c1` the binding vs control was 41% (FLT3 D835Y; binding, competition with immobilised ligand; 10 µM).
